Paper PMC5108244 (ACS Infectious Diseases, 2016)

Assays:
[1] = tested on: T. brucei brucei TREU667 strain; experiment: Late-stage T. brucei infection model in mice; type: in vivo; conditions: mice n = 5, orally 25 mg/kg qd for 10 days, monitored 90 days
Procedure, shortened: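 Female Swiss Webster mice (6–8 weeks, n = 5/group) infected ip on day 0 with 1 × 10^4 donor-mouse parasites in IMDM. From day 7, oral dosing for 10 days in DMSO/EtOH/Tween-80/saline: test compound 50 mg/kg bid, benzoxaborole control 25 mg/kg qd, vehicle bid. Diminazene control: single ip dose of 10 mg/kg on day 7. Tail blood checked microscopically at least twice weekly to day 30, then weekly to day 90. Parasitemic mice euthanized.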

[2] = tested on: T. brucei rhodesiense STIB900 strain; experiment: Early-stage T. brucei infection model in mice; type: in vivo
Procedure, shortened: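 Female Swiss Webster mice (6–8 weeks, n = 4/group) infected ip on day 0 with 1 × 10^4 fresh-culture bloodstream-form parasites diluted in IMDM. Oral dosing twice daily, days 2–5 (eight doses), in 5% DMSO, 7% EtOH, 3% Tween-80 in saline; vehicle group in parallel; benzoxaborole reference as positive control. Parasitemia checked microscopically in tail blood through day 60.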

Q: With CC1(C)OB(O)c2cc(NC(=O)c3ccc(F)cc3C(F)(F)F)ccc21 [compound 14, 4-fluoro-N-(1-hydroxy-3,3-dimethyl-2,1-benzoxaborol-6-yl)-2-(trifluoromethyl)benzamide] as the compound, how does the “mice free of infection at the end of the experiment” value [1] read?
A: The value was “all survived and were free of infection”.

Q: And the “cures as of day 60” value ([2]; mice n = 4, 1 mg/kg po bid for 4 days)?
A: The value was 0/4.

Q: And the “cures as of day 60” value ([2]; mice n = 4, 5 mg/kg po bid for 4 days)?
A: The value was 1/4.

Q: What about the “cures as of day 60” value ([2]; mice n = 4, 10 mg/kg po bid for 4 days) of the same compound?
A: Its value is 4/4.
